WT yeast gro inh – growth inhibition of WT yeast, mitochondrial fusion screen. mitochondrial fusion phenotypic screen, WT strain. inhibition, % at 10 µM. actives 2.1% (n = 190,000); in the data active = inhibition above about 58%; tested in S. cerevisiae
Diaphorase inh – counter-screen for diaphorase-based assays: diaphorase inhibitors and chemical oxidizers. diaphorase resazurin-to-resorufin fluorescence, NADH, 16 min; bacterial (C. kluyveri) enzyme, not human. inhibition, % at 20 µM. actives 0.69% (n = 190,000). AID 1217;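 active = primary screen inhibition at 20 µM above a set limit, cut at about 50% in these data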;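 note: plate controls were DMSO with full reaction for no effect and wells lacking NADH for full effect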
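controls = No-NADH positive control and DMSO neutral control | system = Clostridium kluyveri diaphorase enzyme | timing = reaction incubation of 16 min at room temperature | signal = resorufin fluorescence 544/590 nm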
Diaph act CS – counter-screen for diaphorase-based assays: diaphorase activators and chemical reducers; AID 1229; Diaphorase/resazurin coupled assay, resorufin fluorescence, 16 min; active compounds read high; 1 = vehicle wells, 0 = NADH-free wells; activation factor at 20 µM; actives 0.005% (n = 190,000);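 active = diaphorase activity raised at least twofold by the compound at 20 µM; inactive = activation factor below 2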
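System – purified diaphorase enzyme from Clostridium kluyveri · Input – enzyme 0.07 U/mL final · Also added – final NADH 0.114 mM, resazurin 0.1 mM · Measured by – fluorescence of resorufin, 544 nm excitation, 590 nm emission · Timing – 16 min enzyme reaction, ambient temperature · Measure – resorufin increase flagging diaphorase activators or reducers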
KCC2 mod – modulators of human KCC2 chloride dependent transport; KCC2 cells, thallium flux FluoZin-2 fluorescence; AID 1456; actives 2.2% (n = 190,000); Q9H2X9; B-score of Tl+ flux slope (higher = more flux/activation; lower = inhibition) at 10 µM;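 active = thallium flux slope and its plate-corrected score both differing from the plate sample mean at a set confidence after two filtering rounds, in either direction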;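 note: slope of fluorescence scaled to starting intensity during 10 to 20 s after thallium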
Lmaj promast – reduces viability of Leishmania major promastigotes; resazurin fluorescence viability; inhibition, % at 10 µM; actives 9% (n = 200,000); in the data active = inhibition above about 50%;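 note: promastigotes grown with compound for 44 hours at 28 °C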
ROMK mod – modulators of human ROMK potassium channel; P48048; Tet-inducible ROMK, thallium flux fluorescence; actives lie on both sides; B-score at 10 µM; actives 2% (n = 130,000);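 active = signal ratio slope over the read window, or its plate-corrected B-score, at least 3 SD from the plate mean, either direction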;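 note: B-score of the F/F0 ratio slope over 7 to 12 s after thallium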
Target sequence (P48048 whole entry, looked up): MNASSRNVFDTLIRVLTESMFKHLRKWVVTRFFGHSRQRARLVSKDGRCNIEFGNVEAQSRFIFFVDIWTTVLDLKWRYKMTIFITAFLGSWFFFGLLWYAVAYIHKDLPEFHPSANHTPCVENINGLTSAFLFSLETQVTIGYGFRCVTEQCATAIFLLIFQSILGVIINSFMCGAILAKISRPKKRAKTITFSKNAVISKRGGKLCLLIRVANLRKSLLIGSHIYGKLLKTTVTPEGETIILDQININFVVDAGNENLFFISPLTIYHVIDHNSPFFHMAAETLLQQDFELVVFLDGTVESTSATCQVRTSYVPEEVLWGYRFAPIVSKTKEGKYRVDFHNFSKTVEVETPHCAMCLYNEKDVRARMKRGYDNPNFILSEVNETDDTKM
Active calls of the source: *; i = inactive; / = no result shown. A selection: hits, their analogues and other compounds. The true share with any hit is near 12%.

SMILES	WT yeast gro inh	Diaphorase inh	Diaph act CS	KCC2 mod	Lmaj promast	ROMK mod
CCOc1ccccc1CN1CCN(C2CCOCC2)CC1CCO (configuration not stated)	25	12	0.9	1	0	1.2
CCc1nn(CC(=O)NCCCN(CC)c2cccc(C)c2)c(=O)c2cc3occc3n12	5	8	0.9	-1.8	-3	0.082
CCN1CCC[C@H]1CNC(=O)c1c(O)c(Cl)cc(Cl)c1OC	-3	3	1	-0.19	/	/
Cc1ccc(C)c(Cn2nnc3c(=O)[nH]c(C4CCCN(C(=O)C5CCCCC5)C4)nc32)c1 (configuration not stated)	11	19	0.8	/	-5	/
CCOC(=O)C1(Cc2ccc(Cl)cc2)CCN(Cc2cnc(N)nc2)CC1	0	5	0.9	0.42	53*	-1.1
OCCSc1nc2ccccc2n1CCOc1ccccc1	2	10	0.9	/	9	-0.093
O=C(CCCCCn1c(SCC(=O)c2ccccc2)nc2ccccc2c1=O)NCc1ccco1	10	6	0.9	-0.36	2	/
CCOC(=O)C1(CCCc2ccccc2)CCN(C(=O)c2ccoc2)CC1	15	18	0.8	/	30	/
COC(C[C@@H](O)C[C@H](O)COCc1ccccc1)OC	/	/	/	-0.38	/	/
OCCC1CN(Cc2ccc(-n3cccn3)cc2)CCN1Cc1ccccc1 (configuration not stated)	13	5	1	-0.068	14	0.24
CCc1nc2ccc(C(=O)O)cc2nc1CC	-10	23	0.8	-1	50*	/
O=C(c1cc2cc(Br)ccc2o1)N1CCCC1	15	20	0.8	-1.4	-1	0.039
CCOC(=O)c1cnc(-n2nc(C)cc2C)nc1N1CC(C)OC(C)C1 (configuration not stated)	/	/	/	0.16	67*	1.2
CSc1cccc(NC(=S)N2CCCN(Cc3ccccc3F)C2)c1	18	13	0.9	1.3	76*	-0.5
COc1cc(C)ccc1S(=O)(=O)N1CCCCCC1	13	12	0.9	-0.86	2	0.69
O=C(Sc1cccc2cccnc12)c1ccc(F)cc1	51	10	0.9	64*	100*	8.7*
Cc1nn(-c2ccccc2)c(C)c1/C=C/C(=O)OCC(=O)Nc1ncc(Cl)cc1Cl	-1	23	0.8	-2.8	78*	/
O=c1c2c([nH]c3ccccc13)CCCCC2	/	/	/	i	/	0.15
CCN(CC)C(=O)Cn1cnc([N+](=O)[O-])n1	2	20	0.8	-1.7	41	0.43
CCOC(=O)c1cc2c(N)c(C(=O)c3cc(C#N)c(SC)nc3C)sc2nc1C	-16	32	0.7	0.99	6	/
Fc1ccc(CSc2ccc3nnc(-c4ccccn4)n3n2)cc1	7	-9	1.1	-2.3	96*	0.28
CCOC(=O)c1ccc(NC(=S)N(CCCN2CCCC2)Cc2ccco2)cc1	-9	3	1	0.61	80*	-1.7
CCOc1ccc2oc(C(=O)NC(C)(C)CC)c(C)c2c1	-18	7	0.9	0.57	-3	0.018
N#CCC1c2ccccc2CCN1C(=O)Nc1cccc(Cl)c1 (configuration not stated)	13	15	0.9	/	63*	/
c1ccc2c(Nc3nc(N4CCOCC4)c4ccccc4n3)cccc2c1	85	15	0.8	-0.76	88*	-0.79
SMILES	WT yeast gro inh	Diaphorase inh	Diaph act CS	KCC2 mod	Lmaj promast	ROMK mod
CCOC(=O)C1(Cc2ccccc2)CCN(C2Cc3ccccc3C2)CC1	1	12	0.9	0.29	83*	-1.4
COc1cc(Cl)ccc1NC(=S)N(CCN1CCOCC1)C1CCN(C(C)=O)CC1	1	1	1	-0.93	1	1.1
Cc1cc(C)cc(OCc2nnc(N)s2)c1	/	/	/	0.36	/	1.8
CCOC(=O)C1=NN(C(=O)COc2ccccc2)C(O)(c2ccc(Br)cc2)C1 (configuration not stated)	-3	12	0.9	/	-4	-0.48
COc1ccc(C(=O)NC(=S)N2CCCCC2)cc1	20	5	1	2.7	7	0.026
O=[N+]([O-])c1cc(/C=N/Nc2nc(N3CCCCC3)nc(N3CCCCC3)n2)ccc1O	24	16	0.8	-3.1	5	/
Cc1cc(S(=O)(=O)n2ccnc2)c(Cl)cc1Cl	-12	/	/	0.018	-3	0.26
CCOc1ccc(-c2csc(/C(C#N)=C\c3ccc(O)c([N+](=O)[O-])c3)n2)cc1	31	87*	0.1	-1.1	-3	0.59
C=C(C)CNC(=S)Nc1cccc(N)n1	20	18	0.8	1.5	5	-0.49
COc1ccc(F)cc1C(=O)C1CCCN(Cc2ccc3c(c2)OCCO3)C1 (configuration not stated)	9	9	0.9	-0.8	104*	-0.88
CCOc1ccc(NC(=O)c2ccccc2O)cc1	29	7	0.9	-1.3	-12	0.64
OC(COCC(F)(F)C(F)(F)C(F)(F)C(F)F)Cn1c2ccccc2c2ccccc21 (configuration not stated)	91*	0	1	-0.3	86*	0.62
S=C(NCC1CCCO1)Nc1ccccc1 (configuration not stated)	4	15	0.8	-0.49	11	-0.77
CC(NC(=O)CCl)c1ccc(Cl)c(Cl)c1 (configuration not stated)	6	9	0.9	-0.26	63*	-0.67
Cc1cc(C(C)(C)C)ccc1OCCCCN1CCCC1	17	5	0.9	0.32	99*	-1.4
O=C1Cc2ccccc2Sc2c(OCCN3CCCCC3)cccc21	27	14	0.9	1.5	100*	/
CCOc1ccc(-n2c(COc3ccc(C)cc3)nnc2SCC(N)=O)cc1	18	12	0.9	1.3	-4	1.1
Oc1nc(Nc2cccc(Cl)c2)sc1/C=C1\C=Nc2ccccc21	79*	20	0.8	-0.028	-3	/
Cc1ccc(S(=O)(=O)N(C)c2ccccc2C(=O)NC2CCCC2)cc1	0	13	0.9	0.58	36	/
O=C1c2cccc3cccc(c23)C(=O)N1CCCN1CCN(c2ccc(F)cc2)CC1	60*	8	0.9	-0.84	34	-1.7
Clc1ccc2nc(-c3ccccc3)c(CN3CCOCC3)n2c1	10	20	0.8	/	60*	0.3
CN(C)S(=O)(=O)c1ccc(N2CCCC2)c(C(=O)NC(c2ccccc2)c2ccccc2)c1	15	6	0.9	-1.1	23	0.29
CCc1sc(NC(C)=O)nc1-c1ccccc1	-23	16	0.8	-0.018	-2	-1.6
